One compound from ChEMBL document CHEMBL4706728, “Discovery of a Highly Selective and Potent TRPC3 Inhibitor with High Metabolic Stability and Low Toxicity” (ACS Med Chem Lett, 2021) can be followed below.

Data set [1] deals with T1, Short transient receptor potential channel 3 (Homo sapiens) (UniProt Q13507).
T1 sequence (whole entry): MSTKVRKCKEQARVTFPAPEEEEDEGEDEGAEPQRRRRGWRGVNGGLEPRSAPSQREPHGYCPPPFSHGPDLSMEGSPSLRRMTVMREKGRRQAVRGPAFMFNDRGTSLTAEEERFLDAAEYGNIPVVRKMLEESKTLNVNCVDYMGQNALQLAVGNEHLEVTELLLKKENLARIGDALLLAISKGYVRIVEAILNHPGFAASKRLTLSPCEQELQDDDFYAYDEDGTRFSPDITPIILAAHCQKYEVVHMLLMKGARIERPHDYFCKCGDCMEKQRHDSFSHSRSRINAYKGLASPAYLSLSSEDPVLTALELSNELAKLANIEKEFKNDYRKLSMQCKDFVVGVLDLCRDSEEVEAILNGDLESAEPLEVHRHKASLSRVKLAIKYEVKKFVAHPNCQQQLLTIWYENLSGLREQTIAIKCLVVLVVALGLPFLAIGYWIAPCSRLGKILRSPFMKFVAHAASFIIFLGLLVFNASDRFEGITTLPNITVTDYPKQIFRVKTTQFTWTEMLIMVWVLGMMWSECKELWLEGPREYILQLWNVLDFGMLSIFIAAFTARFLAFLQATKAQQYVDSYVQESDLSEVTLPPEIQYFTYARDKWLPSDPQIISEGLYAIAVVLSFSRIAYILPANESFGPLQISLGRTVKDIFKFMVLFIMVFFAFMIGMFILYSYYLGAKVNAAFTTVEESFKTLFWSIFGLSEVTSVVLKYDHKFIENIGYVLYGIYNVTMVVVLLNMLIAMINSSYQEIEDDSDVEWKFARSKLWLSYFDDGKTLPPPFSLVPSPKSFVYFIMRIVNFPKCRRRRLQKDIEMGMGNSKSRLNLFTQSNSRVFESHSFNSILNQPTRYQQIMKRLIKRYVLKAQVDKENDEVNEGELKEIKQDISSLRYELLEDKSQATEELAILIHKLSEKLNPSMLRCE
The data set can be described thus: Inhibition of human TRPC3 expressed in HEK293 cells assessed as inhibition of GSK170-induced current at 10 uM in absence of extracellular calcium by whole cell patch-clamp method relative to control. It counts as cell-based. In short, it runs like this:
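Human TRPC3 transiently expressed in HEK293 cells; whole-cell patch clamp with Ca2+-free solutions. Channel activated by GSK1702934A, then test compound at 10 μM perfused with the agonist. Inhibition expressed as percentage of the agonist-evoked current; mean ± SD, n cells per compound.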
For orientation: In patch-clamp work, channel activity is measured electrically.

The next data set has as its target ORAI1/STIM1 (Homo sapiens, UniProt Q96D31+Q13586). The data set can be described thus: Inhibition of STIM/Orai1 (unknown origin) expressed in HEK293 cells assessed as reduction in thapsigargin-induced Ca2+ influx at 10 uM in presence of Ca2+ by whole cell patch clamp method. It counts as cell-based. The conditions noted are these: hek293, 10 µM.

As a reminder, the inhibition is the change of the read-out against control, counted positive when it falls.

Chain of ORAI1/STIM1 (Q96D31 whole entry): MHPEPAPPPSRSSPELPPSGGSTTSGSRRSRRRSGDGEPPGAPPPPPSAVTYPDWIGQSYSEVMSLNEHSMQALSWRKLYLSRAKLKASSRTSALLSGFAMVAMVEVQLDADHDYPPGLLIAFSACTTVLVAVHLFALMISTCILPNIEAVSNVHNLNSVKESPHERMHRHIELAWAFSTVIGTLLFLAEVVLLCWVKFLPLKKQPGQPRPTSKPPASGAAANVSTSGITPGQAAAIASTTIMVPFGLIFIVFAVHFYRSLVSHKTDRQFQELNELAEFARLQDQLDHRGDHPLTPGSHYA
Chain of ORAI1/STIM1 (Q13586 whole entry): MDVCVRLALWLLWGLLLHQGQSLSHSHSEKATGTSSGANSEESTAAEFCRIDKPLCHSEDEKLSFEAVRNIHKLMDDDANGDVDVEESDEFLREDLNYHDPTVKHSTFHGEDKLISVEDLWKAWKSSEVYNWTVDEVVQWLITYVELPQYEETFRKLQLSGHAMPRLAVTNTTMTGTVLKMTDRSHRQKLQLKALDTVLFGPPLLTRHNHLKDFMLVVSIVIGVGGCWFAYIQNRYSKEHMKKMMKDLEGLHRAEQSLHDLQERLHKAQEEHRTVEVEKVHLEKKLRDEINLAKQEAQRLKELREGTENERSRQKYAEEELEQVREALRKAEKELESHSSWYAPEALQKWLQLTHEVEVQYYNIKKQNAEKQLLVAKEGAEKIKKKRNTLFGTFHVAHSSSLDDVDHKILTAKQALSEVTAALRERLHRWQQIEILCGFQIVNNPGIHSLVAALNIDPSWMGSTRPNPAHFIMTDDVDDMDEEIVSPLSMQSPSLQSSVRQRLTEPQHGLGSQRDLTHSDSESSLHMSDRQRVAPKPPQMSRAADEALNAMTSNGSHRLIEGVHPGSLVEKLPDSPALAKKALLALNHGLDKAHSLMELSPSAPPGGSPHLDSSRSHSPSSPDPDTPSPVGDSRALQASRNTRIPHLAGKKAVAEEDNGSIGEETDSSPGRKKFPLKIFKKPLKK

As for `CCNC(=O)c1cnn(-c2ccc(-n3ccc(Cl)c(Cl)c3=O)cc2)c1C(F)(F)F`, the inhibition in data set [1] was found to be 89%. For the same compound, the “inhibition (INH)” value on ORAI1/STIM1 is given as “Active”.
